# According to ChEMBL document CHEMBL1148105, “Bioactive metabolites from a marine-derived strain of the fungus Emericella variecolor” (2002):
# Activity calls are given as the source filed them. No cut-off for these calls is given here.
# Experiments:
# [1] = test system: Staphylococcus aureus; assay: Antimicrobial activity against Staphylococcus aureus at 100 ug/ml; assay type: functional, organism-based
# [2] = test system: Escherichia coli; assay: Antimicrobial activity against Escherichia coli at 100 ug/ml; assay type: functional, organism-based
# [3] = test system: SK-MEL-2; assay: Growth inhibition of human SK-MEL-2 cells; assay type: functional
# How it was run: (§1)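 Run in the NCI 60-cell-line screen under the standard NCI protocol. Cells were tested at concentrations up to 10^-4 M. Potency was expressed as GI50 (M), taken from the NCI mean-graph data.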
# [4] = test system: NCI-H226; assay: Growth inhibition of human NCI-H226 cells; assay type: functional
# How it was run: (§2)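 Tested in the NCI 60-cell-line screen using the standard NCI protocol, with concentrations up to 10^-4 M. Growth inhibition is reported as GI50 (M), taken from the NCI mean graphs.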
# [5] = test system: HCT-15; assay: Growth inhibition of human HCT15 cells; assay type: functional; how it was run: as §2
# [6] = test system: NCI-H460; assay: Growth inhibition of human NCI-H460 cells; assay type: functional; how it was run: as §2
# [7] = test system: SNB-75; assay: Growth inhibition of human SNB75 cells; assay type: functional; how it was run: as §1
# [8] = test system: OVCAR-8; assay: Growth inhibition of human OVCAR8 cells; assay type: functional; how it was run: as §2
# [9] = test system: NCI-H522; assay: Growth inhibition of human NCI-H522 cells; assay type: functional; how it was run: as §2
# [10] = test system: Salmonella typhimurium; assay: Antimicrobial activity against Salmonella Typhimurium at 100 ug/ml; assay type: functional, organism-based; conditions: Salmonella enterica subsp. enterica serovar Typhimurium
# [11] = test system: PC-3; assay: Growth inhibition of human PC3 cells; assay type: functional; how it was run: as §1
# [12] = test system: HCC 2998; assay: Growth inhibition of human HCC2998 cells; assay type: functional; how it was run: as §2
# [13] = test system: HOP-92; assay: Growth inhibition of human HOP92 cells; assay type: functional; how it was run: as §2
# [14] = test system: Candida albicans; assay: Antimicrobial activity against Candida albicans at 100 ug/ml; assay type: functional, organism-based
# [15] = test system: A549; assay: Growth inhibition of human A549 cells; assay type: functional
# [16] = test system: CCRF-CEM; assay: Growth inhibition of human CCRF-CEM cells; assay type: functional; how it was run: as §2
# [17] = test system: HOP-62; assay: Growth inhibition of human HOP62 cells; assay type: functional; how it was run: as §2
# [18] = test system: SK-MEL-5; assay: Growth inhibition of human SK-MEL-5 cells; assay type: functional; how it was run: as §1
# [19] = test system: T47D; assay: Growth inhibition of human T47D cells; assay type: functional; how it was run: as §1
# [20] = test system: TK-10; assay: Growth inhibition of human TK10 cells; assay type: functional; how it was run: as §1
# [21] = test system: HT-29; assay: Growth inhibition of human HT-29 cells; assay type: functional
# [22] = test system: CAKI-1; assay: Growth inhibition of human Caki1 cells; assay type: functional; how it was run: as §2
# [23] = test system: MDA-MB-435; assay: Growth inhibition of human MDA-MB-435 cells; assay type: functional; how it was run: as §2
# [24] = test system: IGROV-1; assay: Growth inhibition of human IGROV1 cells; assay type: functional; how it was run: as §2
# [25] = read-out: pLC50 (the source's name) (converted)
smiles,measurement,setting,value
COc1cccc(/C=C/[C@H]2O[C@@H](C)[C@H](O)[C@@H]2O)c1CO [VARITRIOL],Activity,[1],inactive
same,Activity,[2],inactive
same,GI50,[3],> 100 µM
same,CC50,[3]; [25],> 100 µM
same,TGI,[3]; read-out: pTGI,> 100 µM
same,GI50,[4],> 100 µM
same,CC50,[4]; [25],> 100 µM
same,TGI,[4]; read-out: pTGI,> 100 µM
same,GI50,[5],> 100 µM
same,CC50,[5]; [25],> 100 µM
same,TGI,[5]; read-out: pTGI,> 100 µM
same,GI50,[6],> 100 µM
same,CC50,[6]; [25],> 100 µM
same,TGI,[6]; read-out: pTGI,> 100 µM
same,GI50,[7],0.245 µM
same,CC50,[7]; [25],> 100 µM
same,TGI,[7]; read-out: pTGI (converted),1.02 µM
same,GI50,[8],> 100 µM
same,CC50,[8]; [25],> 100 µM
same,TGI,[8]; read-out: pTGI,> 100 µM
same,GI50,[9],> 100 µM
same,CC50,[9]; [25],> 100 µM
same,TGI,[9]; read-out: pTGI,> 100 µM
same,Activity,[10],inactive
same,GI50,[11],> 100 µM
same,CC50,[11]; [25],> 100 µM
same,TGI,[11]; read-out: pTGI,> 100 µM
same,GI50,[12],> 100 µM
same,CC50,[12]; [25],> 100 µM
same,TGI,[12]; read-out: pTGI,> 100 µM
same,GI50,[13],> 100 µM
same,CC50,[13]; [25],> 100 µM
same,TGI,[13]; read-out: pTGI,> 100 µM
same,Activity,[14],inactive
same,GI50,[15],> 100 µM
same,CC50,[15]; [25],> 100 µM
same,TGI,[15]; read-out: pTGI,> 100 µM
same,GI50,[16],25.7 µM
same,CC50,[16]; [25],> 100 µM
same,TGI,[16]; read-out: pTGI (converted),70.8 µM
same,GI50,[17],> 100 µM
same,CC50,[17]; [25],> 100 µM
same,TGI,[17]; read-out: pTGI,> 100 µM
same,GI50,[18],> 100 µM
same,CC50,[18]; [25],> 100 µM
same,TGI,[18]; read-out: pTGI,> 100 µM
same,GI50,[19],0.209 µM
same,CC50,[19]; [25],> 100 µM
same,TGI,[19]; read-out: pTGI (converted),1.05 µM
same,GI50,[20],> 100 µM
same,CC50,[20]; [25],> 100 µM
same,TGI,[20]; read-out: pTGI,> 100 µM
same,GI50,[21],> 100 µM
same,CC50,[21]; [25],> 100 µM
same,TGI,[21]; read-out: pTGI,> 100 µM
same,GI50,[22],> 100 µM
same,CC50,[22]; [25],> 100 µM
same,TGI,[22]; read-out: pTGI,> 100 µM
same,GI50,[23],> 100 µM
same,CC50,[23]; [25],> 100 µM
same,TGI,[23]; read-out: pTGI,> 100 µM
same,GI50,[24],> 100 µM
same,CC50,[24]; [25],> 100 µM
same,TGI,[24]; read-out: pTGI,> 100 µM
